Here are results for three molecules from article PMC9078286 (RSC Advances, 2018).

Structures are written as SMILES.

Usually half-life stands for the time in which the quantity being followed falls by half.

The data set is classed as in vivo, Sprague-Dawley rats. The note with it: for concentration at 2 h / half-life: male, Sprague-Dawley, rat, plasma, po; for concentration at 2 h: 80 mg kg^-1 Gandi capsule; for half-life: 80 mg/kg, T 1/2 z; for half-life / T max: Normal rats, oral Gandi capsule 80 mg kg^-1, plasma, n = 6, mean ± SD. The procedure, abridged: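 Diabetes was induced by a single ip STZ dose of 45 mg kg−1 in citrate buffer (0.1 mol L−1, pH 4.5), with blood glucose >16.7 mmol L−1 after 1 week; rats were dosed on day 10. Rats were fasted 12 h, then given capsule contents in 0.3% CMC-Na orally; n = 6/group. Plasma was sampled 0–48 h, precipitated with IS in methanol and analysed by positive-ion LC-MS/MS; results are mean ± SD, compared by t-test.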

As for `COc1c(O)cc(O)c2c(=O)cc(-c3ccccc3)oc12` [Wogonin, wogonin], the concentration at 2 h turned out to be 54.9 ng/mL and the half-life was 1.52 ± 0.25 h.

`COC(=O)C1=CO[C@@H](O[C@@H]2O[C@H](CO)[C@@H](O)[C@H](O)[C@H]2O)[C@@H]2[C@@H](C)[C@@H](O)C[C@H]12` [Loganin, loganin] showed a T max of 1.25 ± 0.35 h, a concentration at 2 h of 42.6 ng/mL and a half-life of 0.46 ± 0.38 h. Further, where the note is “oral Gandi capsule, rat plasma, quick elimination phase”, the “Time after oral administration in which the compound can be detected in plasma” value is at most 2.5 h.

In turn, `O=C(O)[C@H]1O[C@@H](Oc2cc3oc(-c4ccccc4)cc(=O)c3c(O)c2O)[C@H](O)[C@@H](O)[C@@H]1O` [Baicalin, baicalin] showed a T max of 1.50 ± 1.40 h, a concentration at 2 h of 723 ng/mL and a half-life of 9.45 ± 2.87 h.
